Four compounds from PubChem BioAssay AID2560 (University of Pittsburgh Molecular Library Screening Center, 2010) can be followed below.

Molecules are shown by their SMILES. This is one part of the list. Values without a mark were called inactive.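 How the source made its calls: active means inhibition of at least 50% in both of the two screening runs; inconclusive means at least 50% in one run, below 50% in the other; inactive means inhibition below 50% in both runs.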

The subject of this experiment is hexokinase 1 (Trypanosoma brucei). Nature of the experiment: TbHK1 inhibitor retest, confirmation, biochemical, DPI cherry-picked primary actives (AID 2560).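 Further: 0% and 100% set by the maximum and minimum signal control wells on each plate.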 The settings on record: recombinant TbHK1, G6PDH-coupled NADH A340 absorbance; at 10 µM; active compounds read high. Put shortly:
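Test system: T. brucei hexokinase 1, G6PDH-coupled; medium: Mg2+, NAD+ and G6PDH coupling mix; also added: glucose 0.5 mM plus ATP 0.35 mM; compound: one dose, 10 µM; schedule: enzyme reaction 2 h at room temperature; measured by: NADH absorbance at 340 nm after 50 mM EDTA stop; replicates: duplicate measurements per compound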
Usually inhibition stands for the drop in the measured response relative to a control, in per cent. On to `CC1(C)CC(=O)C=C(NCCCNC2CCCCC2)C1`, for which the inhibition was 2.17%. With `O=C(CN1C(=O)C2C3C=CC(C3)C2C1=O)NCCc1ccccc1Cl` (centres undefined), the inhibition is -0.0219%. `COC(=O)C1CCN(CC(N)=O)CC1`: the inhibition was 5.76%. As to `COc1cccc(/C=N/Nc2ncc(C(F)(F)F)cc2Cl)c1O`, the inhibition was -10.9%.
